From PubChem BioAssay AID775 (SRMLSC, 2007) come the findings set out here.

Among all 130,000 compounds or so, about 900 (0.69%) were called active. The sample as a whole holds a higher share of actives than the screen did. Unmarked numbers belong to inactive results.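 How the source made its calls: active means inhibition above a set limit, placed 3 SD over the median of all compounds (cut at about 26% in these data); inactive means the rest.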

A short description of the assay: compounds extending yeast replicative lifespan, primary screen, S. cerevisiae, OD615 (AID 775).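 Further: 0% = nicotinamide-treated wells and 100% = cells grown without nicotinamide.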 The conditions noted are these: S. cerevisiae growth with nicotinamide, at 10 µM, hits give high values, deaD strain in restrictive glucose medium. In outline: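 assay system = DeaD-strain S. cerevisiae | measured by = absorbance at 615 nm | probe or stimulus = nicotinamide 1.5 mM | buffer or medium = CSMM-D glucose medium, restrictive | times = 48 h at 30 °C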
As to `Cc1ccc(S(=O)(=O)Nc2ccccc2CNc2c(C)n(C)n(-c3ccccc3)c2=O)cc1`, the inhibition of the nicotinamide effect is 43% (active).

As to `NS(=O)(=O)c1ccc(CCNC(=S)Nc2ccc(S(N)(=O)=O)cc2)cc1`, the inhibition of the nicotinamide effect is 1.53%.

As for `O=C1OC(c2ccc(Cl)cc2)=N/C1=C\c1cccnc1`, the inhibition of the nicotinamide effect was 20.7%.

In the case of `Cc1cccc(N2CCN(C(=O)c3cccc(S(=O)(=O)N4CCc5ccccc5C4)c3)CC2C)c1` (configuration not stated), the inhibition of the nicotinamide effect was 9.33%.

As to `COC(=O)C1=C(NC(=O)C(C)(C)C)CCS1`, the inhibition of the nicotinamide effect was -1.21%.

With `O=C(NCCc1ccccc1)C1CCC(Cn2c(=O)c3ccccc3n(Cc3cccnc3)c2=O)CC1` (configuration not stated), the inhibition of the nicotinamide effect is 0.76%.

As for `O=C(Cc1ccccc1)NNC1CC(=O)N(c2ccc(Br)cc2)C1=O` (configuration not stated), the inhibition of the nicotinamide effect was -4.42%.

On to `CC(=O)c1cc(C#N)c(SCC(=O)C(C)(C)C)nc1C`, for which the inhibition of the nicotinamide effect is -19%.

`CC1Cc2ccccc2N1C(=O)CSc1nc2ccccc2o1` (configuration not stated): the inhibition of the nicotinamide effect is -13.2%.

For the molecule `O=C1CC(c2ccccc2)CC(O)=C1C=NCCN1CCOCC1` (configuration not stated), the inhibition of the nicotinamide effect is 70.8% (active).

On to `CNC(=O)/C(C#N)=C/c1c(F)cccc1Cl`, for which the inhibition of the nicotinamide effect is 43.1% (active).

`CCOc1ccc2nc(C(=O)N3CCCC(C)C3)sc2c1` (configuration not stated): the inhibition of the nicotinamide effect is -4.7%.

Consider `CC1Cc2ccccc2N1C(=O)Cn1cnc2ccccc2c1=O` (configuration not stated), for which the inhibition of the nicotinamide effect is 55.5% (active).

Take `COc1ccc(COC(=O)N/N=C(\C)CC(=O)Nc2ccc(Cl)cc2)cc1`: the inhibition of the nicotinamide effect was -3.92%.

With `Cc1nnc(C)n1/N=C/c1ccc(C(C)C)cc1`, the inhibition of the nicotinamide effect is 1.31%.

`COc1cc(C(=O)NNC(=O)c2ccc(S(=O)(=O)N3CCCCC3)cc2)cc(OC)c1OC`: the inhibition of the nicotinamide effect was -0.56%.

For the molecule `Cc1ccccc1NC(=O)c1ccccc1`, the inhibition of the nicotinamide effect is 43.2% (active).

In the case of `Cc1ccc2nc(-c3cccnc3)c(NC3CCCC3)n2c1`, the inhibition of the nicotinamide effect is -2.42%.

On to `Cn1c2ccccc2c(=O)c2c(=O)n(Cc3ccco3)c(COc3ccccc3)nc21`, for which the inhibition of the nicotinamide effect was 17.5%.

For `O=C(COC(=O)c1cc(=O)[nH]c2ccccc12)Nc1nc(-c2cccc(Br)c2)cs1`, the inhibition of the nicotinamide effect was -0.45%.

As for `O=C1CC(c2cccc(Cl)c2)CC(O)=C1C=Nc1ccccc1` (configuration not stated), the inhibition of the nicotinamide effect was -1.47%.

As for `O=C1Nc2cc(Cl)c(Cl)cc2N(O)N1c1cc(Cl)cc(Cl)c1`, the inhibition of the nicotinamide effect is 110% (active).

Regarding `COc1ccc(NC(=O)COC(=O)c2ccc(NS(=O)(=O)/C=C/c3ccccc3)cc2)cc1`, the inhibition of the nicotinamide effect is 3.99%.

Turning to `CCS(=O)(=O)Nc1cccc(-c2cc(-c3ccccc3)c3cc(C)ccc3n2)c1`, the inhibition of the nicotinamide effect is 1.36%.

Regarding `CCN(CC(=O)NCCc1ccccc1)S(=O)(=O)c1ccc(C)cc1`, the inhibition of the nicotinamide effect was 5.67%.

For `O=c1c2ccccc2nc(CSc2nnnn2-c2ccccc2)n1-c1ccccc1`, the inhibition of the nicotinamide effect was -5.7%.

As for `O=C(CSc1nc2ccccc2o1)N1c2ccccc2Sc2ccc(Cl)cc21`, the inhibition of the nicotinamide effect is -7.73%.

As for `Cn1c(=O)c(C(=O)Nc2ncccn2)c(O)c2ccccc21`, the inhibition of the nicotinamide effect was -13.7%.

In the case of `COc1cc(OC)c(-n2c(C)cc(C=O)c2C)cc1Cl`, the inhibition of the nicotinamide effect is 39.8% (active).

As for `O=C(Cc1ccccc1)NCc1ccc(F)cc1`, the inhibition of the nicotinamide effect is -0.44%.

Take `CC(=O)Nc1ccc(S(=O)(=O)NC2(C(F)(F)F)C(=O)Nc3c2c(=O)[nH]c(=O)n3Cc2ccccc2)cc1` (configuration not stated): the inhibition of the nicotinamide effect is 2.33%.

On to `CCC(NC(=O)c1ccccc1NC(=O)c1ccccc1)C(=O)NNC(=O)CSc1nc2ccccc2o1` (configuration not stated), for which the inhibition of the nicotinamide effect is -3.91%.

`O=C(NCCOCc1ccc(Cl)cc1)c1ncn[nH]1`: the inhibition of the nicotinamide effect is 1.27%.

Consider `O=C(O)c1cccc(N2C(=O)Nc3ccccc3N2O)c1`, for which the inhibition of the nicotinamide effect is 4.66%.

Regarding `Cc1cc(C)c(NC(=O)c2oc3ccccc3c2COc2ccccc2)c(C)c1`, the inhibition of the nicotinamide effect is 0.31%.

Regarding `CC(C)C(=O)N1CCN(CCN=CC2=C(O)CC(c3ccco3)CC2=O)CC1` (configuration not stated), the inhibition of the nicotinamide effect is -8.76%.

On to `CCOC(=O)C(C)Sc1nc2ccccc2c(=O)n1CC1CCCCC1` (configuration not stated), for which the inhibition of the nicotinamide effect was 8.34%.

`O=C(COC(=O)CCCNC(=O)c1ccc(Cl)cc1)Nc1cc(Cl)ccc1Cl`: the inhibition of the nicotinamide effect was 5.47%.

On to `COc1ccc(NS(=O)(=O)c2ccc(NC(=S)NC(=O)/C=C/c3ccc(C)cc3)cc2)nn1`, for which the inhibition of the nicotinamide effect was -1.4%.

For `CCCCCOc1ccc(/C=C/C(=O)NCCc2nc3ccccc3[nH]2)cc1OC`, the inhibition of the nicotinamide effect was 3.92%.

On to `O=C1CCCC(O)=C1N=Nc1ccc2ncsc2c1`, for which the inhibition of the nicotinamide effect is -3.17%.

Turning to `COC(=O)c1ccc(C(=O)OC)c(NC(=S)N2CCN(c3ccc(F)cc3)CC2)c1`, the inhibition of the nicotinamide effect was -4.39%.

In the case of `CC(C)(C)c1ccc(/C=C/C(=O)Nc2ncccn2)cc1`, the inhibition of the nicotinamide effect is -2%.

As for `Cc1csc(NC(=S)Nc2cccc(Cl)c2)n1`, the inhibition of the nicotinamide effect is -1.45%.

For the molecule `COc1ccccc1NC(=O)CCCc1c[nH]c2ccccc12`, the inhibition of the nicotinamide effect was -7.92%.

Turning to `Cc1ccc(-c2nnc(SCC(=O)N/N=C/c3cccs3)n2-c2ccc(C)cc2)cc1`, the inhibition of the nicotinamide effect is -1.13%.

For the molecule `Cn1cccc1/C=C1\SC(=S)N(NC(=O)c2ccc(Cl)cc2)C1=O`, the inhibition of the nicotinamide effect was 3.79%.

Regarding `COc1ccc(C2=NOC(COC(=O)c3ccc4ccccc4n3)C2)cc1` (configuration not stated), the inhibition of the nicotinamide effect was -3.92%.

In the case of `COc1ccc(CNc2ccc3c(c2)CCC3)cc1OC`, the inhibition of the nicotinamide effect was -10.1%.

With `Cc1cccc(N2C(=O)SC(SC(=Nc3ccccc3)Nc3ccccc3)C2=O)c1` (configuration not stated), the inhibition of the nicotinamide effect was 7.31%.

In the case of `CC1(C)CC(=O)C=C(NC2CC(C)(C)NC(C)(C)C2)C1`, the inhibition of the nicotinamide effect is 5.33%.

Regarding `O=C(/C=C/c1cccc([N+](=O)[O-])c1)NCCSCc1ccco1`, the inhibition of the nicotinamide effect was -4.01%.

With `COc1ccc(C2C(C(=O)N3CCN(c4ccc(OC)cc4)CC3)c3ccccc3C(=O)N2C)cc1` (configuration not stated), the inhibition of the nicotinamide effect is -6.01%.

Consider `Cn1c(=O)c(Sc2ccc(Cl)cc2)c(O)c2ccccc21`, for which the inhibition of the nicotinamide effect was 29.7% (active).

Regarding `N#CCSc1nc2ccccc2c(=O)n1-c1ccccc1`, the inhibition of the nicotinamide effect is -7.51%.

Regarding `Cc1cccc(CC(=O)N2CCN=C2SCc2ccc([N+](=O)[O-])cc2)c1`, the inhibition of the nicotinamide effect is -1.98%.

As to `N#Cc1ccc(N2Cc3ccccc3/C2=N/C(=O)Nc2ccc(Cl)cc2)cc1`, the inhibition of the nicotinamide effect was -2.85%.

For the molecule `COC(=O)C1=CN(C)C=C(C(=O)OC)C1c1ccc(Cl)cc1Cl`, the inhibition of the nicotinamide effect was -5.36%.

With `Cc1cc(/C=C2/NC(=O)NC2=O)c(C)n1-c1cccnc1`, the inhibition of the nicotinamide effect is -0.65%.

In the case of `O=C(O)c1cccc2c1C(=O)N(C1CCCCC1)C2`, the inhibition of the nicotinamide effect was 63.7% (active).

For `Cc1ccc(C(=O)OC2=CC(=O)CC(C)(C)C2)cc1`, the inhibition of the nicotinamide effect was 72.5% (active).

As to `O=C(CCCO)N/N=C/c1cc(Br)ccc1O`, the inhibition of the nicotinamide effect was 25%.
